Assay results as given in ChEMBL document CHEMBL1123791, “3'-substituted 2',3'-dideoxynucleoside analogues as potential anti-HIV (HTLV-III/LAV) agents” (J Med Chem, 1987).

How the values were obtained:
ATH-8 cell line [1] = assay: Protection of ATH8 cells against the cytopathic effect of HIV.; format: functional; conditions: Homo sapiens, read-out: ED50 (the source's name)
ATH-8 cell line [2] = assay: Required dose to reduce viability of normal uninfected ATH8 cells.; format: functional; conditions: Homo sapiens, read-out: ID50 (the source's name)
MT4 [3] = assay: Protection was determined by evaluation of cluster morphology and reclustering properties in […] at 5 uM concentration; Range is 40-60; format: functional, Homo sapiens
MT4 [4] = assay: Protection was determined by evaluation of cluster morphology and reclustering properties in […] MT-4 cells at 0.2 uM concentration; Range is 10-40; format: functional, Homo sapiens
Method in brief: (§1)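 MT4 cells infected with HIV (300 CCID50/well) were seeded at 2.5×10^5 cells/mL with compound at 125, 5, 0.2, 0.008 or 0.00032 µM and kept 5 days at 37 °C. Clusters were scored microscopically, dispersed by pipetting, and reclustering assessed after 4 h at 37 °C. Scoring: +++ >90% protection.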

MT4 [5] = assay: Protection was determined by evaluation of cluster morphology and reclustering properties in mock infected MT-4 cells at 125 uM concentration; format: functional, Homo sapiens; conditions: in the assay text read “HIV infected” for “mock infected”; method in brief: as §1
MT4 [6] = assay: Toxicity was determined by evaluation of cluster morphology and reclustering properties in mock infected MT-4 cells at 0.2 uM concentration; format: cell-based; conditions: human, mt4, 0.2 µM
MT4 [7] = assay: Toxicity was determined by evaluation of cluster morphology and reclustering properties in mock infected MT-4 cells at 125 uM concentration; Range is 10-40; format: cell-based; conditions: human, mt4, 125 µM
Method in brief: (§2)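 Mock-infected MT4 cells were seeded at 2.5×10^5 cells/mL with compound at 125–0.00032 µM and cultured 5 days at 37 °C. Cluster morphology was scored microscopically, then cells were dispersed by pipetting and reclustering read after 4 h. Scoring: ++ >90%, + 10–40%, − <10% toxicity.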

MT4 [8] = assay: Toxicity was determined by evaluation of cluster morphology and reclustering properties in mock infected MT-4 cells at 5 uM concentration; format: cell-based; conditions: human, mt4, 5 µM; method in brief: as §2
MT4 [9] = assay: Protection was determined by evaluation of cluster morphology and reclustering properties in […] MT-4 cells at 5 uM concentration.; format: functional, Homo sapiens; method in brief: as §1
MT4 [10] = assay: Protection was determined by evaluation of cluster morphology and reclustering properties in […] MT-4 cells at 0.2 uM concentration; format: functional, Homo sapiens
MT4 [11] = assay: Protection was determined by evaluation of cluster morphology and reclustering properties in mock infected MT-4 cells at 125 uM concentration; Range is 10-40; format: functional, Homo sapiens; conditions: in the assay text read “HIV infected” for “mock infected”; method in brief: as §1
MT4 [12] = assay: Toxicity was determined by evaluation of cluster morphology and reclustering properties in mock infected MT-4 cells at 125 uM concentration; format: cell-based; conditions: human, mt4, 125 µM
[13] = Therapeutic index (Ratio = ID50/ED50).
MT4 [14] = assay: Toxicity was determined by evaluation of cluster morphology and reclustering properties in mock infected MT-4 cells at 0.00032 uM concentration; format: cell-based; conditions: human, mt4, 0.00032 µM; method in brief: as §2
MT4 [15] = assay: Protection was determined by evaluation of cluster morphology and reclustering properties in […] MT-4 cells at 0.00032 uM concentration; format: functional, Homo sapiens; method in brief: as §1
MT4 [16] = assay: Protection was determined by evaluation of cluster morphology and reclustering properties in […] at 0.008 uM concentration.; format: functional, Homo sapiens
MT4 [17] = assay: Protection was determined by evaluation of cluster morphology and reclustering properties in […] MT-4 cells at 0.2 uM concentration; Range is 40-60; format: functional, Homo sapiens; method in brief: as §1
MT4 [18] = assay: Toxicity was determined by evaluation of cluster morphology and reclustering properties in mock infected MT-4 cells at 0.008 uM concentration; format: cell-based; conditions: human, mt4, 0.008 µM; method in brief: as §2
MT4 [19] = assay: Toxicity was determined by evaluation of cluster morphology and reclustering properties in mock infected MT-4 cells at 0.2 uM concentration; Range is 10-40; format: cell-based; conditions: human, mt4, 0.2 µM; method in brief: as §2
MT4 [20] = assay: Protection was determined by evaluation of cluster morphology and reclustering properties in […] MT-4 cells at 125 uM concentration; Range is 40-60; format: functional, Homo sapiens
MT4 [21] = assay: Protection was determined by evaluation of cluster morphology and reclustering properties in […] MT-4 cells at 5 uM concentration; Range is 10-40; format: functional, Homo sapiens; method in brief: as §1
MT4 [22] = assay: Toxicity was determined by evaluation of cluster morphology and reclustering properties in mock infected MT-4 cells at 5 uM concentration; Range is 10-40; format: cell-based; conditions: human, mt4, 5 µM
MT4 [23] = assay: Protection was determined by evaluation of cluster morphology and reclustering properties in […] MT-4 cells at 0.00032 uM concentration; Range is 10-40; format: functional, Homo sapiens; method in brief: as §1
MT4 [24] = assay: Protection was determined by evaluation of cluster morphology and reclustering properties in […] at 0.008 uM concentration; Range is 40-60; format: functional, Homo sapiens; method in brief: as §1
MT4 [25] = assay: Protection was determined by evaluation of cluster morphology and reclustering properties in […] MT-4 cells at 0.008 uM concentration; Range is 10-40; format: functional, Homo sapiens; method in brief: as §1
MT4 [26] = assay: Toxicity was determined by evaluation of cluster morphology and reclustering properties in mock infected MT-4 cells at 0.008 uM concentration; Range is 10-40; format: cell-based; conditions: human, mt4, 0.008 µM; method in brief: as §2

SMILES | EC50 (ATH-8 cell line [1]) | IC50 (ATH-8 cell line [2]) | Toxicity (MT4 [6]) | Toxicity (MT4 [8]) | Protection (MT4 [9]) | Protection (MT4 [10]) | Toxicity (MT4 [12]) | selectivity ratio [13] | further results
Cc1cn([C@H]2C[C@H](N=[N+]=[N-])[C@@H](CO)O2)c(=O)nc1N | > 100 µM | > 100 µM | < 10% | < 10% | – | – | – | – | Protection (MT4 [3]): 40%; Protection (MT4 [4]): 10%; Protection (MT4 [5]): >90%; Toxicity (MT4 [7]): 10%
CCc1cn(C2CC(F)C(CO)O2)c(=O)[nH]c1=O (stereo not given) | > 500 µM | > 500 µM | < 10% | < 10% | <10% | <10% | < 10% | – | Protection (MT4 [11]): 10%
Nc1ncnc2c1ncn2[C@H]1CC[C@@H](CO)O1 | 2.7 µM | > 500 µM | < 10% | < 10% | – | <10% | < 10% | > 148 | Protection (MT4 [3]): 40%; Protection (MT4 [5]): >90%
Nc1ccn(C2CC(F)C(CO)O2)c(=O)n1 (stereo not given) | 8 µM | > 250 µM | – | > 90% | – | – | > 90% | > 31 | Toxicity (MT4 [14]): < 10%; Protection (MT4 [15]): <10%; Protection (MT4 [16]): <10%; Protection (MT4 [17]): 40%; Toxicity (MT4 [18]): < 10%; Toxicity (MT4 [19]): 10%
Nc1ccn(C2CC3OCC3O2)c(=O)n1 (stereo not given) | 400 µM | > 500 µM | < 10% | < 10% | <10% | <10% | < 10% | > 1.2 | Protection (MT4 [11]): 10%
NCC1C=CC(n2ccc(N)nc2=O)O1 (stereo not given) | 260 µM | > 500 µM | < 10% | < 10% | <10% | <10% | – | > 1.9 | Protection (MT4 [20]): 40%; Toxicity (MT4 [7]): 10%
Cc1cn(C2CC(SCCO)C(CO)O2)c(=O)[nH]c1=O (stereo not given) | > 100 µM | > 100 µM | < 10% | < 10% | <10% | <10% | – | – | Protection (MT4 [11]): 10%; Toxicity (MT4 [7]): 10%
CO[C@H]1C[C@H](n2cc(C)c(=O)[nH]c2=O)O[C@@H]1CO | > 100 µM | 88 µM | < 10% | – | – | <10% | > 90% | < 0.9 | Protection (MT4 [21]): 10%; Protection (MT4 [16]): <10%; Toxicity (MT4 [22]): 10%
Cc1cn([C@H]2CC[C@@H](CO)O2)c(=O)[nH]c1=O | 100 µM | > 2000 µM | < 10% | < 10% | >90% | – | < 10% | > 20 | Protection (MT4 [16]): <10%; Protection (MT4 [4]): 10%
Cc1cn([C@H]2C[C@H](N=[N+]=[N-])[C@@H](CO)O2)c(=O)[nH]c1=O (stereo in doubt; 1a) [ZIDOVUDINE] | 2.4 µM | 45 µM | – | – | – | >90% | – | 19 | Toxicity (MT4 [14]): < 10%; Protection (MT4 [23]): 10%; Protection (MT4 [24]): 40%; Toxicity (MT4 [18]): < 10%; Toxicity (MT4 [12]; 125 µM): > 90%; Toxicity (MT4 [8]; 5 µM): > 90%
Cc1cn([C@H]2C[C@H](F)[C@@H](CO)O2)c(=O)[nH]c1=O [ALOVUDINE] | 1.4 µM | 15 µM | > 90% | > 90% | – | – | > 90% | 10 | Toxicity (MT4 [14]): < 10%; Protection (MT4 [23]): 10%; Protection (MT4 [25]): 10%; Toxicity (MT4 [26]): 10%
Nc1ccn([C@H]2C[C@H](O)[C@@H](CO)O2)c(=O)n1 [DOXECITINE] | > 100 µM | > 100 µM | < 10% | – | <10% | <10% | > 90% | – | Protection (MT4 [16]): <10%; Toxicity (MT4 [22]): 10%
Cc1cn([C@H]2C[C@H](O)[C@@H](CO)O2)c(=O)[nH]c1=O [DOXRIBTIMINE] | > 100 µM | > 100 µM | < 10% | < 10% | <10% | <10% | < 10% | – | Protection (MT4 [20]): 40%
Cc1cn([C@H]2C=C[C@@H](CO)O2)c(=O)[nH]c1=O [STAVUDINE] | 4.1 µM | 110 µM | – | > 90% | – | >90% | > 90% | 27 | Protection (MT4 [15]): <10%; Protection (MT4 [25]): 10%; Toxicity (MT4 [19]): 10%
